Screens as filed in PubChem BioAssay.
PfGluPho inh: PfG6PD enzyme inhibitors, primary screen, biochemical, fluorescence intensity, uHTS; glucose-6-phosphate dehydrogenase-6-phosphogluconolactonase (Plasmodium falciparum 3D7); actives 0.78% (n = 350,000); inhibition, % at 20 µM; AID 504690, 2011; PfGluPho enzyme, NADPH resazurin-diaphorase fluorescence;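 active means inhibition reaching at least a set limit at 20 µM in the primary screen, cut at about 59% in these data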
MC4R ag barr: MC4R agonists recruiting beta-arrestin, primary screen, cell-based, luminescence, agonist arm of biased-ligand search. Melanocortin receptor 4 (Homo sapiens), P32245. U2OS MC4R beta-arrestin complementation; percent of melanotan II response, DMSO zero. activation, % at 8.9 µM. actives 0.98% (n = 360,000). AID 540308, 2011;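 active means activation above a per-plate cutoff, the mean activation of sample wells on that plate plus 3 SD, cut at about 8% in these data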
Beta2AR agonist: beta2AR agonists driving receptor internalization, primary screen, cell-based, FAP fluorogen, flow cytometry; actives 0.43% (n = 340,000); AID 504454, 2011; Beta-2 adrenergic receptor (Homo sapiens), P07550; Am2.2-beta2AR cells; response, % (test concentration not listed);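 active means response above a set limit, near 3 SD of response in nonfluorescent compounds, cut at about 42% in these data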
Target sequence (P07550 whole entry, looked up): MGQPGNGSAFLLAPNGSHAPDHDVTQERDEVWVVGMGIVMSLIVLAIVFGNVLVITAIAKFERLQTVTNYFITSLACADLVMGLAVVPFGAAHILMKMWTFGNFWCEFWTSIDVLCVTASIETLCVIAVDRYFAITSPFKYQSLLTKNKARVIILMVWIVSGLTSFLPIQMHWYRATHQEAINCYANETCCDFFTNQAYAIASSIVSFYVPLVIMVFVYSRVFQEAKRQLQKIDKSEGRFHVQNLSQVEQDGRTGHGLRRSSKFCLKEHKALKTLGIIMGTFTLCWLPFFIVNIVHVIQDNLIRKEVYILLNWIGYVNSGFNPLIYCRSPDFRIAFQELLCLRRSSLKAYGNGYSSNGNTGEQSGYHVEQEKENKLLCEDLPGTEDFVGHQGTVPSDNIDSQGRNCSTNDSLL
ABHD5-PLIN5 inh: ABHD5-PLIN5 interaction inhibitors, primary screen, cell lysate, split luciferase complementation, luminescence. Perilipin-5 (Homo sapiens) + 1-acylglycerol-3-phosphate O-acyltransferase ABHD5 (Homo …. Split G. princeps luciferase complementation, 4 h. inhibition, % at 4 µM. actives 0.78% (n = 360,000). AID 602281, 2012;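 active means inhibition above the mean inhibition across every tested compound plus 3 SD, cut at about 22% in these data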
MC4R antag cAMP: MC4R antagonists of cAMP signaling, primary screen, cell-based, TR-FRET, antagonist arm of biased-ligand search | Melanocortin receptor 4 (Homo sapiens), P32245 | MC4R-expressing cells, MTII-stimulated cAMP, LANCE TR-FRET | inhibition, % at 6.5 µM | actives 0.48% (n = 360,000) | AID 540295, 2011;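 active means inhibition above its plate's cutoff, the mean of tested wells on that plate plus 3 SD, cut at about 29% in these data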
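Assay system: U2OS-MC4R stable cell line; Also added: Melanotan II; Technique: Eu-cAMP/anti-cAMP TR-FRET, emission 671 nm; Times: 30-min compound, 1-h challenge, 1-h detection, room temperature.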
cAMP nonselect: nonselective cAMP signaling inhibitors, parental cells, counter-screen for MC4R biased antagonist project, cell-based, TR-FRET, U2OS, forskolin, triplicate; shares compounds with MC4R antag cAMP; LANCE TR-FRET; inhibition, % at 6.5 µM; actives 26% (n = 1,600);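 active means mean inhibition over triplicates above the low-control well mean plus 3 SD, set per campaign, cut at about 13% in these data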;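 further: signal is single emission at 671 nm which falls as cellular cAMP rises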
MC4R cAMP antag: MC4R cAMP antagonists, retest, confirmation, cell-based, TR-FRET. shares compounds with MC4R antag cAMP. MC4R-expressing cells, MTII-stimulated cAMP. inhibition, % at 6.5 µM. actives 27% (n = 1,600). AID 602195, 2012; in the data active means inhibition above about 29%
Hits are given with their value; 0 = inactive; - = no result shown. This is a sample that favours compounds with a hit; in the whole collection about 3% have one here.

SMILES | PfGluPho inh | MC4R ag barr | Beta2AR agonist | ABHD5-PLIN5 inh | MC4R antag cAMP | cAMP nonselect | MC4R cAMP antag
CC1CCCCN1S(=O)(=O)c1cnc(Cl)c(Br)c1 (configuration not stated) | 0 | 0 | 0 | 0 | 33.3 | 0 | 0
CNC(=O)NC(=O)C(C)OC(=O)c1c2c(nc3ccccc13)/C(=C/c1cccs1)CC2 (configuration not stated) | 0 | 0 | 0 | 0 | 30 | 0 | 0
Cc1cc(C)c(NC(=O)Nc2ccc3c(c2)OCO3)c(C)c1 | 0 | 0 | 0 | 0 | 0 | - | -
NC(=S)N/N=C\c1c2ccccc2cc2ccccc12 | 0 | 0 | 0 | 0 | 0 | - | -
NS(=O)(=O)c1ccc(O)c(NC(=O)c2ccc([N+](=O)[O-])cc2)c1 | 0 | 0 | 0 | 0 | 29 | 0 | 0
CCSc1nnc(-c2ccccc2SC)o1 | 0 | 0 | 0 | 0 | 30 | 0 | 0
Cc1ccccc1NP1(=O)OCCCN1Cc1ccccc1Cl (configuration not stated) | 0 | 0 | 0 | 0 | 0 | - | -
COc1cc(C=C2CN(C)C(=O)C2=O)ccc1O | 0 | 0 | - | 0 | 0 | - | -
Cc1[nH]c2ccccc2c1C(=O)C(C)OC(=O)c1ccccc1NCCO (configuration not stated) | 0 | 0 | 0 | 0 | 0 | - | -
O=C1c2ccccc2NC(c2ccccc2Br)N1CCCN1CCOCC1 (configuration not stated) | 0 | 0 | 0 | 0 | 29 | 0 | 0
CCCCOCCCNC(=O)C[C@@H]1C[C@@]2(C(=O)OC)CCCCC=C2N(CCc2ccc(OC)c(OC)c2)C1=O | - | - | - | 0 | - | - | -
CN(C)CCNC(=O)c1cccc(-c2cnc3c(NC=O)cc(-c4ccccc4F)cn23)c1 | - | 0 | - | 0 | 0 | - | -
CC1CCN(S(=O)(=O)c2cnc(Cl)c(Br)c2)CC1 | 0 | 0 | 0 | 0 | 40.9 | 15.2 | 41.0
CC1(Cc2ccccc2Cl)C(=O)Nc2ccc(OC(F)(F)F)cc21 (configuration not stated) | - | 0 | - | 0 | 0 | - | -
CCOC(=O)CSc1ccc(-c2nc3cc(C)c(C)cc3[nH]2)cn1 | 0 | 0 | 0 | 0 | 34 | 0 | 0
CCCCn1c(N)c(N(CCOC)C(=O)CC2CCCCC2)c(=O)[nH]c1=O | 0 | 0 | 0 | 0 | 0 | - | -
COc1ccc(NC(=O)CSc2nnc(C)s2)cc1S(=O)(=O)N1CCOCC1 | 0 | 0 | 0 | 0 | 0 | - | -
Cc1cc(C)cc(N(C(=O)CNC(=O)c2ccco2)C(C(=O)NC2CCCCC2)c2cccnc2)c1 (configuration not stated) | 0 | 0 | 0 | 0 | 0 | - | -
FC(F)Oc1ccccc1NC(=S)NCCc1ccccc1 | 0 | 0 | 0 | 0 | 31.7 | 0 | 0
COc1ccccc1NC(=O)CSc1nnnn1C1CCCCC1 | 0 | 0 | 0 | 0 | 30 | 0 | 0
O=c1c2cc(N3CCOCC3)ccc2[nH]c(=S)n1CCc1ccccc1 | 0 | 0 | 0 | 0 | 0 | - | -
NNC(=O)c1ncoc1-c1ccc(Cl)cc1 | 0 | 0 | 0 | 0 | 0 | - | -
COc1ccc2oc(C(=O)OCC(=O)N3CCN(S(=O)(=O)c4ccc(C)cc4)CC3)c(C)c2c1 | 0 | 0 | 0 | 0 | 0 | - | -
COC(=O)c1sccc1NC(=S)Nc1ccc(F)cc1F | 0 | 0 | 0 | 0 | 30 | 0 | 0
CC(C)C[C@@H]1COc2cc(N3CCSCC3)ccc2S(=O)(=O)N1 | - | - | - | 0 | - | - | -
